In one data set the test system is Human alphaherpesvirus 1. As to the kind of experiment: Concentration that protects by 50% the cytopathic effect induced by herpes simplex virus - 1. Format: functional. In outline: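 HeLa monolayers (DMEM + 10% newborn calf serum) infected with HSV-1 strain KOS (Vero-grown and titrated) at moi 0.5 pfu/cell in presence of several compound concentrations; 48 h at 37 °C, then cytopathic effect scored by phase-contrast microscopy. Toxicity judged microscopically in uninfected cells.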
Background: Protection from cytopathic effect is a common read-out in antiviral testing.

The nature of data set [1]: (§1) Concentration that induces 50% cell toxicity was determined using monolayers of uninfected HeLa cells. It is filed as cell-based. Conditions: human, monolayers of uninfected HeLa cells; read-out: Tox50. In a few lines:
(§2)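 Uninfected HeLa monolayers, grown in DMEM with 10% newborn calf serum, were exposed to several concentrations of compound. They were incubated for 48 h at 37 °C, as in the parallel HSV-1 cytopathic-effect assay. Toxicity was judged by phase-contrast microscopy.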

The subject of another data set is HeLa. The data set is described as §1. Format: cell-based. The following applies: human, hela; read-out: Tox50. In a few lines:
as §2

Molecules are shown by their SMILES.

For the compound `NC(=O)O[C@H]1O[C@H](COCc2ccccc2)[C@@H](OCc2ccccc2)[C@H](OCc2ccccc2)[C@H]1OCc1ccccc1`, the CPE50 with Human alphaherpesvirus 1 is >350 µM. Further, in data set [1], the CC50 is > 350 µM.

As for `CC1(C)O[C@@H]2[C@H](O1)[C@@H](COS(=O)(=O)NC(=O)O[C@H]1O[C@H](COCc3ccccc3)[C@@H](OCc3ccccc3)[C@H](OCc3ccccc3)[C@H]1OCc1ccccc1)O[C@H]2n1ccc(=O)[nH]c1=O`, in the data set on Human alphaherpesvirus 1, the CPE50 was 85 µM. Further, the CC50 in data set [1] worked out at 230 µM.

`O=C(NS(=O)(=O)OC[C@H]1OC(n2ccc(=O)[nH]c2=O)[C@H](O)[C@@H]1O)O[C@H]1O[C@H](COCc2ccccc2)[C@@H](OCc2ccccc2)[C@H](OCc2ccccc2)[C@H]1OCc1ccccc1` (some centres undefined) returned a CPE50 in the data set on Human alphaherpesvirus 1 of 90 µM. Besides, the CC50 in data set [1] was found to be 360 µM.

Regarding `CC(=O)N[C@H]1[C@@H](OC(=O)NS(=O)(=O)OC[C@H]2OC(n3ccc(=O)[nH]c3=O)[C@H](O)[C@@H]2O)O[C@H](COC(C)=O)[C@@H](OC(C)=O)[C@@H]1OC(C)=O` (some centres undefined), in the data set with Human alphaherpesvirus 1, the CPE50 was >575 µM. In data set [1], the CC50 was > 575 µM.

Turning to `CC1(C)O[C@@H]2[C@H](O1)[C@@H](COS(N)(=O)=O)O[C@H]2n1ccc(=O)[nH]c1=O`, the CPE50 in the data set on Human alphaherpesvirus 1 was found to be 740 µM. Also, the CC50 in data set [1] was 740 µM.

For the compound `CC1(C)O[C@@H]2[C@H](O1)[C@@H](COC(N)=O)O[C@H]2n1ccc(=O)[nH]c1=O`, the CPE50 in the data set on Human alphaherpesvirus 1 is >660 µM. For the same compound, in data set [1], the CC50 is > 660 µM.

Consider `Nc1nc2c(ncn2COCCO)c(=O)[nH]1` [ACYCLOVIR], for which, in the data set with Human alphaherpesvirus 1, the CPE50 stood at 60 µM. Also, the CC50 in data set [1] came to 10000 µM.

The compound `NC12CC3CC(CC(C3)C1)C2` [AMANTADINE] gave a CPE50 in the data set on Human alphaherpesvirus 1 of 200 µM. For the same compound, the CC50 in data set [1] came to 500 µM.

As for `O=c1[nH]c(=O)n([C@H]2C[C@H](O)[C@@H](CO)O2)cc1/C=C/Br` [BRIVUDINE], in the data set with Human alphaherpesvirus 1, the CPE50 was 1 µM. Further, in data set [1], the CC50 was found to be 400 µM.

Turning to `CC(=O)N[C@H]1[C@@H](O[C@@H]2O[C@H](CC(O)[C@H]3O[C@@H](n4ccc(=O)[nH]c4=O)[C@H](O)[C@@H]3O)[C@H](O)[C@H](O)[C@H]2NC(=O)/C=C/CC(C)C)O[C@H](CO)[C@@H](N)[C@@H]1O` (some centres undefined) [TUNICAMYCIN], the CC50 in the data set on HeLa is 1 µM.

Values taken from ChEMBL document CHEMBL1122931, “Uridine 5'-diphosphate glucose analogues. Inhibitors of protein glycosylation that show antiviral activity” (J Med Chem, 1985).
